According to ChEMBL document CHEMBL3351230, “Synthesis of 2-anilinopyridine dimers as microtubule targeting and apoptosis inducing agents” (Bioorg Med Chem, 2014):
Values belong to the compound of their own block, whether it stands above or below them. The source made the active and inactive calls. The rule behind the calls is not given here.

What was measured:
A549 = experiment: Antiproliferative activity against human A549 cells assessed as growth inhibition after 48 hrs by SRB assay; details: A549, 48 h
MCF7 = experiment: Antiproliferative activity against human MCF7 cells assessed as growth inhibition after 48 hrs by SRB assay; details: MCF7, 48 h
DU-145 [1] = experiment: Antiproliferative activity against human DU145 cells assessed as growth inhibition after 48 hrs by SRB assay; details: DU-145, 48 h
DU-145 [2] = experiment: Cell cycle arrest in human DU145 cells assessed as cells accumulation at SubG1 phase at 2 uM after 48 hrs by propidium iodide staining-based flow cytometric analysis (reference value: 3.52%); format: functional
DU-145 [3] = experiment: Cell cycle arrest in human DU145 cells assessed as cells accumulation at SubG1 phase at 1 uM after 48 hrs by propidium iodide staining-based flow cytometric analysis (reference value: 3.52%); format: functional
DU-145 [4] = experiment: Cell cycle arrest in human DU145 cells assessed as cells accumulation at G0/G1 phase at 2 uM after 48 hrs by propidium iodide staining-based flow cytometric analysis (reference value: 84.75%); format: functional
DU-145 [5] = experiment: Cell cycle arrest in human DU145 cells assessed as cells accumulation at G0/G1 phase at 1 uM after 48 hrs by propidium iodide staining-based flow cytometric analysis (reference value: 84.75%); format: functional
DU-145 [6] = experiment: Cell cycle arrest in human DU145 cells assessed as cells accumulation at S phase at 2 uM after 48 hrs by propidium iodide staining-based flow cytometric analysis (reference value: 4.18%); format: functional
DU-145 [7] = experiment: Cell cycle arrest in human DU145 cells assessed as cells accumulation at S phase at 1 uM after 48 hrs by propidium iodide staining-based flow cytometric analysis (reference value: 4.18%); format: functional
DU-145 [8] = experiment: Cell cycle arrest in human DU145 cells assessed as cells accumulation at G2/M phase at 2 uM after 48 hrs by propidium iodide staining-based flow cytometric analysis (reference value: 6.81%); format: functional
DU-145 [9] = experiment: Cell cycle arrest in human DU145 cells assessed as cells accumulation at G2/M phase at 1 uM after 48 hrs by propidium iodide staining-based flow cytometric analysis (reference value: 6.81%); format: functional
Tubulin (Homo sapiens) [10] = biological target: T1, Tubulin (Homo sapiens) (UniProt P68371+Q9H4B7+P0DPH7+P68366+Q13509+Q71U36+P04350+Q3ZCM7+P07437+P68363+Q9BQE3+Q6PEY2+Q13885+Q9BVA1+Q9BUF5); experiment: Inhibition of tubulin polymerization (unknown origin) at 3 uM after 1 hr by fluorescence analysis; format: protein-complex assay
In short: (§1)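 Fluorescence-reporter tubulin polymerization kit. Tubulin (3 mg/mL) in PEM buffer with 1 mM GTP, with or without compound (3 µM, or 2.5–15 µM for IC50). Fluorescence (ex 360 / em 420 nm) was followed for 1 h at 37 °C. IC50 is the concentration giving 50% inhibition of assembly versus control. Data are mean ± SD of two experiments in triplicate, with E7010 as positive control.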

Tubulin = experiment: Inhibition of tubulin polymerization (unknown origin) after 1 hr by fluorescence analysis; format: protein-complex assay, Homo sapiens
In short: as §1

Tubulin (Homo sapiens) [11] = biological target: T1, Tubulin (Homo sapiens); experiment: Displacement of colchicine from tubulin (unknown origin) at 5 to 25 uM after 60 mins by competitive binding assay; format: protein-complex assay
In short: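 Compound (5, 10, 15, 20, 25 µM) was co-incubated with 4 µM colchicine and 3 µM tubulin in 30 mM Tris buffer for 60 min at 37 °C. Tubulin–colchicine fluorescence was read at ex 350 / em 435 nm. Buffer blank was subtracted and values were normalized to DMSO control (F/F0). Nocodazole or E7010 served as positive control and taxol as negative control.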

DU-145 [12] = experiment: Induction of apoptosis in human DU145 cells assessed as reduction in mitochondrial membrane potential at 2 uM after 48 hrs using JC-1 staining-based flow cytometry; format: functional, cell-based
DU-145 [13] = experiment: Induction of apoptosis in human DU145 cells assessed as increase in caspase 3 activation at 1 uM after 48 hrs by ELISA; format: functional
In short: (§2)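 DU-145 cells were treated at 1 or 2 µM for 48 h, pelleted and PBS-washed. Pellets were lysed 15 min and centrifuged at 20,000 rpm for 15 min. Caspase-3 activity in the supernatant was measured by a colorimetric ELISA-based kit per the manufacturer. Activity is expressed as fold over untreated control, mean ± SD of two experiments in triplicate.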

DU-145 [14] = experiment: Induction of apoptosis in human DU145 cells assessed as increase in caspase 3 activation at 2 uM after 48 hrs by ELISA; format: functional
In short: as §2

DU-145 [15] = experiment: Induction of apoptosis in human DU145 cells assessed as necrotic cells at 2 uM after 48 hrs by annexin V-FITC/propidium iodide staining-based flow cytometric analysis (reference value: 0.22%); format: functional
DU-145 [16] = experiment: Induction of apoptosis in human DU145 cells assessed as necrotic cells at 1 uM after 48 hrs by annexin V-FITC/propidium iodide staining-based flow cytometric analysis (reference value: 0.22%); format: functional
DU-145 [17] = experiment: Induction of apoptosis in human DU145 cells assessed as late apoptotic cells at 2 uM after 48 hrs by annexin V-FITC/propidium iodide staining-based flow cytometric analysis (reference value: 1.96%); format: functional
DU-145 [18] = experiment: Induction of apoptosis in human DU145 cells assessed as late apoptotic cells at 1 uM after 48 hrs by annexin V-FITC/propidium iodide staining-based flow cytometric analysis (reference value: 1.96%); format: functional
DU-145 [19] = experiment: Induction of apoptosis in human DU145 cells assessed as viable cells at 2 uM after 48 hrs by annexin V-FITC/propidium iodide staining-based flow cytometric analysis (reference value: 97.12%); format: functional; details: DU-145, 48 h, read-out: Activity
DU-145 [20] = experiment: Induction of apoptosis in human DU145 cells assessed as viable cells at 1 uM after 48 hrs by annexin V-FITC/propidium iodide staining-based flow cytometric analysis (reference value: 97.12%); format: functional; details: DU-145, 48 h, read-out: Activity
DU-145 [21] = experiment: Induction of apoptosis in human DU145 cells assessed as early apoptotic cells at 2 uM after 48 hrs by annexin V-FITC/propidium iodide staining-based flow cytometric analysis (reference value: 0.71%); format: functional
DU-145 [22] = experiment: Induction of apoptosis in human DU145 cells assessed as early apoptotic cells at 1 uM after 48 hrs by annexin V-FITC/propidium iodide staining-based flow cytometric analysis (reference value: 0.71%); format: functional
DU-145 [23] = experiment: Induction of apoptosis in human DU145 cells assessed as induction of DNA fragmentation at 1 uM after 48 hrs by agarose gel electrophoresis; format: functional, cell-based
In short: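 DU-145 cells (1×10^6, six-well) were seeded 24 h, then treated at 1 µM for 48 h. Lysates were digested with SDS/RNase A for 2 h at 56 °C, then proteinase K for 2 h at 37 °C. DNA was precipitated with ammonium acetate and ethanol at −80 °C, dissolved in TE, and resolved on 2% agarose against a 100 bp marker.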

DU-145 [24] = experiment: Induction of apoptosis in human DU145 cells assessed as mitochondrial membrane potential drop measured as necrotic cells at 2 uM after 48 hrs using JC-1 staining-based flow cytometry (reference value: 0%); format: functional
DU-145 [25] = experiment: Induction of apoptosis in human DU145 cells assessed as mitochondrial membrane potential drop measured as late apoptotic cells at 2 uM after 48 hrs using JC-1 staining-based flow cytometry (reference value: 90.9%); format: functional
DU-145 [26] = experiment: Induction of apoptosis in human DU145 cells assessed as mitochondrial membrane potential drop measured as viable cells at 2 uM after 48 hrs using JC-1 staining-based flow cytometry (reference value: 0%); format: functional
DU-145 [27] = experiment: Induction of apoptosis in human DU145 cells assessed as mitochondrial membrane potential drop measured as early apoptotic cells at 2 uM after 48 hrs using JC-1 staining-based flow cytometry (reference value: 9.1%); format: functional
DU-145 [28] = experiment: Induction of apoptosis in human DU145 cells assessed as mitochondrial membrane potential drop measured as necrotic cells at 1 uM after 48 hrs using JC-1 staining-based flow cytometry (reference value: 0%); format: functional
DU-145 [29] = experiment: Induction of apoptosis in human DU145 cells assessed as mitochondrial membrane potential drop measured as late apoptotic cells at 1 uM after 48 hrs using JC-1 staining-based flow cytometry (reference value: 90.9%); format: functional
DU-145 [30] = experiment: Induction of apoptosis in human DU145 cells assessed as mitochondrial membrane potential drop measured as viable cells at 1 uM after 48 hrs using JC-1 staining-based flow cytometry (reference value: 0%); format: functional
DU-145 [31] = experiment: Induction of apoptosis in human DU145 cells assessed as mitochondrial membrane potential drop measured as early apoptotic cells at 1 uM after 48 hrs using JC-1 staining-based flow cytometry (reference value: 9.1%); format: functional

Structure (SMILES): COc1ccc(Nc2ncccc2NC(=O)c2cccnc2Nc2cc(OC)c(OC)c(OC)c2)cc1
GI50 (A549): > 100 µM
GI50 (MCF7): > 100 µM
GI50 (DU-145 [1]): > 100 µM

Structure (SMILES): O=C(Nc1cccnc1Nc1ccc(F)cc1)c1cccnc1Nc1cc(C(F)(F)F)cc(C(F)(F)F)c1
Activity (DU-145 [2]): 2.41%
Activity (DU-145 [3]): 4.64%
Activity (DU-145 [4]): 53.38%
Activity (DU-145 [5]): 57.93%
Activity (DU-145 [6]): 1.77%
Activity (DU-145 [7]): 1.63%
Activity (DU-145 [8]): 41.19%
Activity (DU-145 [9]): 32.49%
inhibition (Tubulin (Homo sapiens) [10]): 64.3%
IC50 (Tubulin): 2.16 µM
inhibition (Tubulin (Homo sapiens) [11]): Active
inhibition (DU-145 [12]): Active
fold change (FC) (DU-145 [13]): 2
fold change (FC) (DU-145 [14]): 2
Activity (DU-145 [15]): 1.84%
Activity (DU-145 [16]): 1.27%
Activity (DU-145 [17]): 16.53%
Activity (DU-145 [18]): 14.03%
viability at 2 µM (DU-145 [19]): 75.7%
viability at 1 µM (DU-145 [20]): 80.4%
Activity (DU-145 [21]): 5.97%
Activity (DU-145 [22]): 4.28%
Activity (DU-145 [23]): Active
Activity (DU-145 [24]): 0%
Activity (DU-145 [25]): 67.4%
Activity (DU-145 [26]): 0%
Activity (DU-145 [27]): 32.6%
Activity (DU-145 [28]): 0%
Activity (DU-145 [29]): 89.4%
Activity (DU-145 [30]): 0%
Activity (DU-145 [31]): 10.6%
GI50 (A549): 39.2 µM
GI50 (MCF7): > 100 µM
GI50 (DU-145 [1]): 0.99 µM

Structure (SMILES): O=C(Nc1cccnc1Nc1ccccc1)c1cccnc1Nc1ccc(F)cc1
GI50 (A549): > 100 µM
GI50 (MCF7): > 100 µM
GI50 (DU-145 [1]): 7.7 µM

Structure (SMILES): O=C(Nc1cccnc1Nc1ccc(Cl)cc1)c1cccnc1Nc1ccc(F)cc1
GI50 (A549): > 100 µM
GI50 (MCF7): > 100 µM
GI50 (DU-145 [1]): 4.1 µM

Structure (SMILES): COc1ccc(Nc2ncccc2C(=O)Nc2cccnc2Nc2ccccc2)cc1
GI50 (A549): > 100 µM
GI50 (MCF7): > 100 µM
GI50 (DU-145 [1]): 8.1 µM

Now from value to compound, other results behind:

GI50 (A549): 4.1 µM
GI50 (MCF7): > 100 µM
GI50 (DU-145 [1]): 6.6 µM
Structure (SMILES): COc1ccc(Nc2ncccc2NC(=O)c2cccnc2Nc2ccc(F)cc2)cc1

IC50 (Tubulin): 2.4 µM
inhibition (Tubulin (Homo sapiens) [11]): Active
GI50 (A549): 1.31 µM
GI50 (MCF7): 1.25 µM
GI50 (DU-145 [1]): 1.81 µM
Structure (SMILES): COc1ccc(S(=O)(=O)Nc2cccnc2Nc2ccc(O)cc2)cc1 [ABT-751]
Activity (DU-145 [2]): 4.11%
Activity (DU-145 [4]): 54.38%
Activity (DU-145 [6]): 2.94%
Activity (DU-145 [8]): 36.52%
Activity (DU-145 [15]): 1.01%
Activity (DU-145 [17]): 17.72%
viability at 2 µM (DU-145 [19]): 77.3%
Activity (DU-145 [21]): 3.93%
Activity (DU-145 [24]): 0%
Activity (DU-145 [25]): 81.9%
Activity (DU-145 [26]): 0%
Activity (DU-145 [27]): 18.1%

GI50 (A549): 18.5 µM
GI50 (MCF7): 17.3 µM
GI50 (DU-145 [1]): > 100 µM
Structure (SMILES): COc1ccc(Nc2ncccc2C(=O)Nc2cccnc2Nc2ccc(F)cc2)cc1
